Screens (PubChem)
bIAP act – increases bovine intestinal alkaline phosphatase activity | purified bovine IAP, CDP-star luminescence, 30 min; hits give high values; fold of DMSO-control signal, blank-subtracted | activation factor at 20 µM | 200,000 tested, 0.17% active;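 active = activation factor of 2 or more at 20 µM, a signal rise over negative controls twice the positive control's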
hIAP inh – blocks human intestinal alkaline phosphatase; purified IAP, CDP-Star luminescence, 30 min; inhibition, % at 10 µM; 330,000 tested, 0.12% active;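 active = inhibition reaching a set limit with compound at 10 µM in the primary screen, cut at about 35% in these data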
Target sequence (P09923 whole entry, looked up): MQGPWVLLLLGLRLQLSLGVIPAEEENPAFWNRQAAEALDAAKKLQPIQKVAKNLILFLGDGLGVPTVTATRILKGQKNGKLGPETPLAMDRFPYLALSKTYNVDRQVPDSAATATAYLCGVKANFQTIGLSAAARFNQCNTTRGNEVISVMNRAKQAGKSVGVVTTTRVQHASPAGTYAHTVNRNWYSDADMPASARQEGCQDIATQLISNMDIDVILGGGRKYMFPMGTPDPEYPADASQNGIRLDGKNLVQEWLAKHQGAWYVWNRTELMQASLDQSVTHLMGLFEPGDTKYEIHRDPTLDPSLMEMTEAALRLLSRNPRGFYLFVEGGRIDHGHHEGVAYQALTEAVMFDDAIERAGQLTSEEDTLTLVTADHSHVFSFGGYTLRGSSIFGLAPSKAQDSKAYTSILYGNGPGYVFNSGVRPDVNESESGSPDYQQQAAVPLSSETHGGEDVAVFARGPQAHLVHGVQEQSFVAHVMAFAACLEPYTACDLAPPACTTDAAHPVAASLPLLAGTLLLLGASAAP
mIAP block – mouse IAP inhibition; purified mouse IAP, CDP-Star luminescence, 30 min; AID 2806; inhibition, % at 10 µM; 330,000 tested, 0.2% active;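 active = inhibition of at least 40% at 10 µM in the primary screen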
mIAP activ – mouse IAP activation | 330,000 tested, 0.24% active | AID 2805 | muIAP, CDP-Star luminescence, 30 min; hits give high values; 1 = vehicle-only enzyme signal, 0 = enzyme-free wells | activation factor at 10 µM;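 active = activation factor of at least 2 at 20 µM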
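System: Mouse IAP enzyme | Also added: CDP-Star substrate | Dosing: Compounds dispensed in DMSO | Schedule: 30 min enzyme-substrate-compound incubation at room temperature | Technique: Chemiluminescence readout | Control set: DMSO-only wells and no-enzyme negative control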
hIAP activ – human IAP activation | P09923 | purified human IAP, CDP-Star luminescence, 30 min; hits give high values; 1 = vehicle-only enzyme, 0 = enzyme-free background | activation factor at 10 µM | 330,000 tested, 0.16% active;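 active = activation factor of the enzyme at least 2-fold when tested at 20 µM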
bIAP inh – intestinal alkaline phosphatase (bovine) inhibition. purified bovine IAP, CDP-star luminescence, 30 min. inhibition, % at 20 µM. 190,000 tested, under 10 active. AID 1019;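 active = over 50% inhibition of intestinal alkaline phosphatase at 20 µM in the single-dose screen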
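Assay system – bovine IAP enzyme · Quantity – bovine IAP at 1/65,000,000 final dilution · Detection – CDP-star luminescence signal · Times – 30 min reaction at room temperature · Also added – CDP-star substrate at 30 µM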
hIAP act confirm – human IAP activation confirmation; shares compounds with hIAP activ; purified IAP, CDP-Star luminescence, 30 min; hits give low values; activation (%Activity, negative = activation), % at 8.3 µM; 880 tested, 10% active; AID 434926;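 active = at least twofold enzyme activation in any of six single-dose repeats, which the averaged readout prints as negative percent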
Hits are given with their value. The list is not random: actives were taken first. Their share in the collection is about 0.72%.

Screening Cc1cc(C)cc(OCC(=O)NNC(=O)c2cc(C)[nH]n2)c1 returned bIAP act inactive, hIAP inh inactive, mIAP block inactive, mIAP activ inactive, hIAP activ 2.1, bIAP inh inactive and hIAP act confirm -95.
`c1ccc(COc2ccc(Nc3ncnc4nc[nH]c34)cc2)cc1` gave bIAP act inactive, hIAP inh inactive, mIAP block inactive, mIAP activ inactive, hIAP activ 2.4, bIAP inh inactive and hIAP act confirm inactive.
For Cc1ccc(S(=O)(=O)N2CCOCC2)cc1C(=O)NC(C)CCc1ccccc1 (stereo not drawn) the results were hIAP inh inactive, mIAP block inactive, mIAP activ inactive and hIAP activ inactive.
Screening Cc1ccc(CNC(=O)c2ccc(N3CCC4(CC3)CC(c3ccccc3)=NO4)c(N)c2)cc1 returned hIAP inh inactive, mIAP block inactive, mIAP activ inactive and hIAP activ inactive.
`CC(=O)Nc1ccc(S(=O)(=O)Nc2nc3ccccc3nc2Nc2cccc(O)c2)cc1` gave hIAP inh inactive, mIAP block inactive, mIAP activ inactive and hIAP activ inactive.
Screening Cc1nc(-c2ccc(S(=O)(=O)N3CCCN(CCc4ccccc4)CC3)s2)cs1 returned hIAP inh inactive, mIAP block inactive, mIAP activ inactive, hIAP activ 2.3 and hIAP act confirm inactive.
CC(=O)Nc1ccc(S(=O)(=O)NNC(=O)C(=O)NNc2ccccn2)cc1 was read as hIAP inh inactive, mIAP block inactive, mIAP activ inactive, hIAP activ 2.85 and hIAP act confirm inactive.
COc1cccc(C2Nc3ccc4ccccc4c3C3=C2C(=O)CCC3)c1O (stereo not drawn) was read as hIAP inh inactive, mIAP block inactive, mIAP activ inactive and hIAP activ inactive.
`CCOC(=O)/C(O)=C(\C#N)c1nc2ccccc2[nH]1` gave bIAP act inactive, hIAP inh inactive, mIAP block inactive, mIAP activ inactive, hIAP activ inactive and bIAP inh inactive.
Screening CCOC(=O)c1ccc(NC(=S)NCc2ccc(F)cc2)cc1 returned hIAP inh inactive, mIAP block inactive, mIAP activ 2.31 and hIAP activ inactive.
CCNC(=O)Nc1ccccc1C(=O)OC was read as bIAP act inactive, hIAP inh inactive, mIAP block inactive, mIAP activ inactive, hIAP activ inactive and bIAP inh inactive.
Screening O=C(NCc1ccc2c(c1)OCO2)c1cc(-c2ccccc2)c(N2CCOCC2)s1 returned hIAP inh inactive, mIAP block inactive, mIAP activ inactive and hIAP activ inactive.
`CC(C)(C)C(O)C(Cc1ccccc1Cl)n1cncn1` (stereo not drawn) gave hIAP inh inactive, mIAP block inactive, mIAP activ inactive and hIAP activ inactive.
CCOc1ccc(NC(=O)COC(=O)c2ccc3c(c2)OCCO3)cc1 was read as hIAP inh inactive, mIAP block inactive, mIAP activ inactive and hIAP activ inactive.
Screening COC(CNC(=O)c1c[nH]c2ccc(S(=O)(=O)N(C)c3ccc(F)cc3)cc2c1=O)OC returned hIAP inh inactive, mIAP block inactive, mIAP activ inactive and hIAP activ inactive.
Screening O=C(NNc1nc2c(F)cccc2s1)c1cc(=O)c2ccccc2o1 returned bIAP act inactive, hIAP inh inactive, mIAP block inactive, mIAP activ inactive, hIAP activ 2.7, bIAP inh inactive and hIAP act confirm inactive.
For COC(=O)CCC(=O)Nc1ccc2oc3c(c2c1)CCCC3 the results were hIAP inh 42, mIAP block inactive, mIAP activ inactive, hIAP activ inactive and hIAP act confirm inactive.
Screening O=C(Nc1ccc(F)cc1)C1CCCCC1 returned bIAP act inactive, hIAP inh inactive, mIAP block inactive, mIAP activ inactive, hIAP activ inactive and bIAP inh inactive.
O=c1c2ccccc2nc(N/N=C/c2c(O)ccc3ccccc23)n1O was read as bIAP act inactive, hIAP inh inactive, mIAP block inactive, mIAP activ inactive, hIAP activ 2, bIAP inh inactive and hIAP act confirm -54.
Screening CC1=NN(c2ccccc2)C(=O)/C1=C\C=C1\N(C)c2ccccc2C1(C)C returned bIAP act inactive, hIAP inh 40, mIAP block 40, mIAP activ inactive, hIAP activ inactive, bIAP inh inactive and hIAP act confirm inactive.
Screening CCc1ccccc1NC(=O)CN(C)C(=O)COC(=O)c1c(Cl)cccc1Cl returned hIAP inh inactive, mIAP block inactive, mIAP activ inactive and hIAP activ inactive.
COc1ccccc1N1CCN(C(=O)CC(NC(=O)c2ccccc2Cl)c2ccccc2)CC1 (stereo not drawn) was read as hIAP inh inactive, mIAP block inactive, mIAP activ inactive and hIAP activ inactive.
Nc1nnc(Cc2cccc(Br)c2)s1 was read as hIAP inh inactive, mIAP block inactive, mIAP activ inactive, hIAP activ 2.1 and hIAP act confirm inactive.
CCc1ccc(NC(=O)C2CCN(S(=O)(=O)c3c(C)[nH]c(=O)[nH]c3=O)CC2)cc1 was read as bIAP act inactive, hIAP inh inactive, mIAP block inactive, mIAP activ inactive, hIAP activ 2.5, bIAP inh inactive and hIAP act confirm inactive.
CCC(CC)NC(=O)c1ccc2nc[nH]c2c1 was read as bIAP act inactive, hIAP inh inactive, mIAP block inactive, mIAP activ inactive, hIAP activ inactive and bIAP inh inactive.
`COc1cccc(NC(=O)COC(=O)C2CC3CCCC(C2)C3=O)c1` (stereo not drawn) gave hIAP inh inactive, mIAP block inactive, mIAP activ inactive and hIAP activ inactive.
Screening CC(=O)Nc1nc(-c2ccc(Br)s2)cs1 returned bIAP act inactive, hIAP inh inactive, mIAP block inactive, mIAP activ inactive, hIAP activ 2.2, bIAP inh inactive and hIAP act confirm inactive.
Screening CC1=NN(c2nc3ccccc3[nH]2)C(=O)/C1=C/N(C)C returned bIAP act inactive, hIAP inh inactive, mIAP block inactive, mIAP activ inactive, hIAP activ 2.3, bIAP inh inactive and hIAP act confirm -57.
Screening NNC(=O)c1cc(NS(=O)(=O)c2cccs2)cc(NS(=O)(=O)c2cccs2)c1 returned hIAP inh inactive, mIAP block inactive, mIAP activ inactive and hIAP activ inactive.
Screening CCN(CC)C(=O)Cc1cc(C(=O)O)c2ccccc2n1 returned bIAP act inactive, hIAP inh inactive, mIAP block inactive, mIAP activ inactive, hIAP activ 2, bIAP inh inactive and hIAP act confirm inactive.
For O=C(CCCSc1nc(-c2ccco2)cc(C(F)(F)F)n1)NCc1cccs1 the results were bIAP act inactive, hIAP inh 37.2, mIAP block inactive, mIAP activ inactive, hIAP activ inactive, bIAP inh inactive and hIAP act confirm inactive.
`CC1CCCN(S(=O)(=O)c2ccc3c(c2)CCN3C(=O)C2CCC2)C1` (stereo not drawn) gave bIAP act inactive, hIAP inh inactive, mIAP block inactive, mIAP activ inactive, hIAP activ 50, bIAP inh inactive and hIAP act confirm inactive.
